ERb SRC1 inh: blocks coactivator binding to human estrogen receptor beta | Q92731 | TR-FRET ER-beta LBD / SRC1-Cy5 peptide binding; receptor agonist-loaded with 1 µM estradiol | inhibition, % at 25.6 µM | 1.3% of 86,000 active | AID 633;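 active = compounds whose percent inhibition of the receptor-coactivator binding signal exceeds about 50% in the single-dose screen, limit read from the data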
Target sequence (Q92731 whole entry, looked up, the tested form may be a part): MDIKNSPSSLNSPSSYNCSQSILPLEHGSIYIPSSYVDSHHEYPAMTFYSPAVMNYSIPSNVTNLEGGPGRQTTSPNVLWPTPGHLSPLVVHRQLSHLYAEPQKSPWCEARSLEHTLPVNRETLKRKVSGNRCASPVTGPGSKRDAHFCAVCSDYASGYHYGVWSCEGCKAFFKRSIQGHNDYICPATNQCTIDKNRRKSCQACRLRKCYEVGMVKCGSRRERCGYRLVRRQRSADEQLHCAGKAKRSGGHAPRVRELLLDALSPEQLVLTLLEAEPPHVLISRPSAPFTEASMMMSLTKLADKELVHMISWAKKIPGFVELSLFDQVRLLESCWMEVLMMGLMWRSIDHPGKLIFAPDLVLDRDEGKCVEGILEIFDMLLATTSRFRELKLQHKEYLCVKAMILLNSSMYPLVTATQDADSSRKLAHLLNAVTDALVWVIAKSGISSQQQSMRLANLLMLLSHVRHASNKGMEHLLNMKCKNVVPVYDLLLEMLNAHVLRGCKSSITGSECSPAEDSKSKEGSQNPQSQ
sEH activator: soluble epoxide hydrolase (human) activation. purified human sEH enzymatic activity, activator screen. AID 717. P34913. 0.04% of 91,000 active. activation, % at 2 µM; in the data active = activation above about 37%
Rev-RRE block: HIV Rev-RRE protein-RNA interaction inhibition; Rev peptide-RRE RNA binding, FRET; AID 704; 0.79% of 97,000 active; inhibition, % at 8 µM;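 active = inhibition above the screen-wide mean plus 3 SD, cut at about 35% in these data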
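Test system: Cy5-tagged RRE RNA duplex with fluorescein-tagged Rev peptide | Read-out: % inhibition of FRET ratio versus controls | Probe or stimulus: Labelled Rev peptide | Incubation: 5 min RNA-compound premix plus 15 min binding step, 25 °C | Technique: FRET fluorescence readout | Benchmarks: DMSO low control, neomycin B high control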
sEH inhibitor: inhibitors of human soluble epoxide hydrolase | P34913 | recombinant human sEH enzymatic activity assay | inhibition, % at 2 µM | 0.34% of 91,000 active | AID 707; in the data active = inhibition above about 80%
ERa SRC1 inh: ER-alpha (human) coactivator binding inhibition. P03372. TR-FRET ER-alpha LBD / SRC-1 peptide, estradiol-bound. inhibition, % at 25.6 µM. 1.7% of 86,000 active; in the data active = inhibition above about 50%
ERa coact pot: ER-alpha (human) coactivator binding potentiation; TR-FRET ERalpha-LBD/SRC-Cy5 coactivator binding, 2 h; 100 = basal binding, no effect; 1.3% of 86,000 active; coactivator binding (% of control), % at 25.6 µM; in the data active = activity above about 200%;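 note: binding measured in presence of low estradiol as agonist stimulus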
Large screens that a line does not name were inactive; [ ] = another dose, or the depositor's remark. A selection: hits, their analogues and other compounds. The true share with any hit is near 3.5%.

COc1cc(OC)cc(-c2nc(-c3ccccc3OC)no2)c1	ERa coact pot 488.1[fluorescence artefact?]
O=C1C2C3C=CC(C3)C2C(=O)N1CNc1ccc(O)cc1 (configuration not stated)	ERb SRC1 inh 87[fluorescence artefact?], ERa SRC1 inh 61[fluorescence artefact?] (no result: sEH activator, Rev-RRE block, sEH inhibitor)
Cc1occc1C(=O)Nc1cccc2ccccc12	none
C=CCOC(=O)C1=C(C)NC(SCC(=O)Nc2ccc(C)c(Cl)c2)=C(C#N)C1c1ccco1 (configuration not stated)	ERa SRC1 inh 94.2[fluorescence artefact?] (no result: sEH activator, sEH inhibitor)
CC(C)CSc1nc2c(c(=O)[nH]c(=O)n2C)n1CCc1ccccc1	none
COC(=O)C1C(O)=C(C=Nc2ccc(N)cc2)C(=O)CC1(C)C (configuration not stated)	none (no result: ERb SRC1 inh, ERa SRC1 inh, ERa coact pot)
CC1CCC2(CC1)N=C(N)Nc1nc3ccccc3n12 (configuration not stated)	ERa SRC1 inh 63[fluorescence artefact?]
O=C(C1CCN(S(=O)(=O)c2cnc[nH]2)CC1)N1CCc2ccccc2C1	none (no result: sEH activator, Rev-RRE block, sEH inhibitor)
Cc1cc(C)c(NC(=O)c2cc3c(nc4sccn43)s2)c(C)c1	ERb SRC1 inh 55[fluorescence artefact?], ERa SRC1 inh 86[fluorescence artefact?]
COC(=O)c1sccc1NC(=O)c1cc(OC)cc(OC)c1	ERa coact pot 440.4[fluorescence artefact?]
O=C1C2C3c4ccccc4C(c4ccccc43)C2C(=O)N1Cc1ccco1 (configuration not stated)	none (no result: sEH activator, Rev-RRE block, sEH inhibitor)
Cc1cc(C(=O)Nc2sc3c(c2C#N)CCCC3)no1	none (no result: sEH activator, Rev-RRE block, sEH inhibitor)
Cc1ccnc(N2CCN(c3cc(C)c(C#N)c4nc5ccccc5n34)CC2)c1	none
COC(=O)c1sc2nc(-c3ccco3)ccc2c1N	ERb SRC1 inh 73, ERa SRC1 inh 54
Cc1cccc(CSc2nc3c(cc2C#N)CCC3)c1	ERb SRC1 inh 67.9[fluorescence artefact?]
COC(=O)c1cc2sccc2n1CC(=O)Nc1cc(OC)cc(OC)c1	none (no result: ERb SRC1 inh, sEH activator, sEH inhibitor, ERa SRC1 inh, ERa coact pot)
O=C1CC(c2ccco2)CC(O)=C1C=Nc1cc(Cl)ccc1O (configuration not stated)	ERa SRC1 inh 52 (no result: sEH activator, sEH inhibitor)
Cc1nn(Cc2ccccc2Cl)c(C)c1C(=O)NCc1ccco1	ERb SRC1 inh 79.0
CCN1C(=O)/C(=C2/Sc3ccc(OC)cc3N2C)SC1=Nc1cccc(O)c1	ERb SRC1 inh 64.1, ERa SRC1 inh 65.7
O=C1CC(C(=O)Nc2ccc(C(=O)N3CCOCC3)cc2)C2(CCCCC2)O1 (configuration not stated)	ERa SRC1 inh 56[fluorescence artefact?]
CC(C)N1C(=O)S/C(=C/c2cccnc2)C1=O	none (no result: ERb SRC1 inh, ERa SRC1 inh, ERa coact pot)
N#C/C(=C(/O)COC(=O)CCc1ccc(S(=O)(=O)N2CCOCC2)cc1)c1nc2ccccc2[nH]1	Rev-RRE block 45
COc1ccc(OC)c(-c2cc(C(=O)Nc3cccc(Cl)c3)no2)c1	none (no result: sEH activator, sEH inhibitor)
CCOc1ccc(C2C=C(c3ccc(C)cc3)Nc3ncnn32)cc1 (configuration not stated)	none (no result: sEH activator, sEH inhibitor)
CCOc1ccccc1NC(=O)CSc1nnnn1-c1ccc(C(=O)OC)cc1	none
O=C(CSc1nnnn1-c1cccc(F)c1)Nc1nc2ccccc2s1	ERa SRC1 inh 55[fluorescence artefact?], ERa coact pot 298
Cc1ccc(S(=O)(=O)N2C=CC(C(F)(F)F)=NCC2)cc1	none
O=C1S/C(=C\c2ccc(N3CCOCC3)o2)C(=O)N1Cc1c(F)cccc1Cl	Rev-RRE block 121[fluorescence artefact?] (no result: ERb SRC1 inh, ERa SRC1 inh, ERa coact pot)
COc1cc(N2CCCC2)c(OC)cc1/C=C(/C#N)c1ccc(F)cc1	Rev-RRE block 95[fluorescence artefact?]
CN1CC2(C)CN(C(c3ccccc3)c3ccccc3)CC(C)(C1)C2O (configuration not stated)	ERb SRC1 inh 57.1 (no result: sEH activator, Rev-RRE block, sEH inhibitor)
N#Cc1cc2ccccc2nc1SCC(=O)Nc1ccccc1N1CCOCC1	none (no result: ERb SRC1 inh, ERa SRC1 inh, ERa coact pot)
Cc1ccccc1Nc1nc(N)nc(CSc2nc3ccccc3c(=O)n2C)n1	ERa SRC1 inh 78
CC1CCCN(C(=O)CN2CCN(C(=O)c3ccco3)CC2)C1 (configuration not stated)	none (no result: ERb SRC1 inh, ERa SRC1 inh, ERa coact pot)
CCOC(=O)c1sc(N)nc1C(C)C	none (no result: ERb SRC1 inh, ERa SRC1 inh, ERa coact pot)
CCOC(=O)c1c(-c2ccccc2)oc2cc(CN(C)C)c(O)c(CN(C)C)c12	Rev-RRE block 58
COCCNC(C)C(=O)Nc1ccc(Br)cc1 (configuration not stated)	none (no result: sEH activator, Rev-RRE block, sEH inhibitor)
COc1ccccc1CNC(=O)c1ccc(OCc2c(C)noc2C)c(OC)c1	none
O=C(N[C@@H](Cc1ccccc1)C(=O)NC1CCCCC1)c1ccco1	none (no result: ERb SRC1 inh, ERa SRC1 inh, ERa coact pot)
COc1cc(C)c2occ(/C(C)=N\O)c2c1	none
Cc1ccc(S(=O)(=O)C(C#N)c2nc3ccccc3nc2N2CCCC2)cc1 (configuration not stated)	Rev-RRE block 77
CCCc1nc2sc3ccccc3c(=O)c2c(=O)n1Cc1ccco1	ERb SRC1 inh 63.7, ERa SRC1 inh 70.2[fluorescence artefact?]
